Laboratory results: ChEMBL document CHEMBL4414574, “Structure-Based Discovery and Development of a Series of Potent and Selective Bromodomain and Extra-Terminal Protein Inhibitors” (J Med Chem, 2019)
Calls of active or inactive are those of the source. The rule behind the calls is not given here.

Key:
[1] = molecular target: SWI/SNF-related matrix-associated actin-dependent regulator of chromatin subfamily A member 2 (Homo sapiens) (UniProt P51531); assay: Binding affinity to human partial length SMARCA2 (S1377 to Q1486 residues) expressed in Escherichia coli BL21 cells assessed as residual binding level at 1 uM measured after 1 hr by quantitative PCR based BROMOscan assay relative to control
Procedure, shortened: (§1)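 Bromodomain panel screen (32 bromodomains) run at 1 μM single concentration; primary binding reported as 'Percent Control', lower values meaning stronger interaction.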

Cytochrome P450 2C9 = Cytochrome P450 2C9 (Homo sapiens, UniProt P11712); assay: Time-dependent inhibition of CYP2C9 in human liver microsomes at 10 uM using diclofenac as substrate preincubated up to 30 mins followed by NADPH generating system addition and measured after 10 mins; type: ADME
Cytochrome P450 2C9, sequence (P11712 whole entry): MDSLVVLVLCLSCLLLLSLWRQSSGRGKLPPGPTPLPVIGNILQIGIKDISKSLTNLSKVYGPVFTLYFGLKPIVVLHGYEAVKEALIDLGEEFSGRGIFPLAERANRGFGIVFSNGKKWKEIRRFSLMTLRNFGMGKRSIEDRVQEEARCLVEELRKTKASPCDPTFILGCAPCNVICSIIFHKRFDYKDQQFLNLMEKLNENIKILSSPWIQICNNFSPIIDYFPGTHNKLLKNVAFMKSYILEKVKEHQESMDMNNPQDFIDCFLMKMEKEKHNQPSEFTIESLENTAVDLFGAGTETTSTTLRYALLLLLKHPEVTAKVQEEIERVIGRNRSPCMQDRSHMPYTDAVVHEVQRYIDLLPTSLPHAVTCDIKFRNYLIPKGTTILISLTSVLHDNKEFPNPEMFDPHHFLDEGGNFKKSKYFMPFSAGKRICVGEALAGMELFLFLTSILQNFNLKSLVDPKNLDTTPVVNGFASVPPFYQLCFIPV
Procedure, shortened: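 Human liver microsomes 0.2 mg/mL, 100 mM phosphate pH 7.4, 10 μM test compound, preincubated 0, 5, 10 and 30 min at 37 °C; then NADPH plus probe cocktail (5 μM midazolam, 50 μM testosterone, 5 μM dextromethorphan, 10 μM diclofenac, 50 μM phenacetin, 50 μM S-(+)-mephenytoin) added; 10 min reaction; kobs in units of 10^-4/min.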

[2] = Cmax in ICR mouse at 10 mg/kg, po administered via gavage measured after 0.25 to 24 hrs by UPLC/MS analysis; type: ADME, organism-based; design: dose 10 mg/kg, route oral; conditions: in vivo
Procedure, shortened: (§2)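 Male ICR mice dosed orally in 1% DMSO/0.5% HPMC vehicle; plasma or brain drug levels used to derive Tmax, Cmax, AUC0-t, AUC0-inf and T1/2.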

[3] = AUC (0 to t) in ICR mouse at 10 mg/kg, po administered via gavage measured after 0.25 to 24 hrs by UPLC/MS analysis; type: ADME, organism-based; design: time 0.25-24 hr, dose 10 mg/kg, route oral; conditions: in vivo
Procedure, shortened: (§3)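 Male ICR mice were dosed orally in 1% DMSO/0.5% HPMC vehicle. Plasma (and brain, where stated) concentrations gave Tmax, Cmax, T1/2, AUC0-t and AUC0-inf.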

[4] = AUC (0 to infinity) in ICR mouse at 10 mg/kg, po administered via gavage measured after 0.25 to 24 hrs by UPLC/MS analysis; type: ADME, organism-based; design: dose 10 mg/kg, route oral, time infinity; conditions: in vivo; procedure, shortened: as §3
[5] = Half life in ICR mouse at 10 mg/kg, po administered via gavage measured after 0.25 to 24 hrs by UPLC/MS analysis; type: ADME, organism-based; conditions: in vivo; procedure, shortened: as §2
[6] = molecular target: Bromodomain testis-specific protein (Homo sapiens) (UniProt Q58F21); assay: Binding affinity to human partial length BRDT bromodomain 1 (N21 to E137 residues) expressed in Escherichia coli BL21 cells assessed as residual binding level at 1 uM measured after 1 hr by quantitative PCR based BROMOscan assay relative to control
Procedure, shortened: (§4)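 A BROMOScan competition-binding panel of 32 bromodomains was run at a single 1 μM compound concentration. Results are primary-screen 'Percent Control', where lower values indicate stronger binding.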

[7] = molecular target: Nucleosome-remodeling factor subunit BPTF (Homo sapiens) (UniProt Q12830); assay: Binding affinity to human partial length FALZ (S2791 to H2911 residues) expressed in Escherichia coli BL21 cells assessed as residual binding level at 1 uM measured after 1 hr by quantitative PCR based BROMOscan assay relative to control; procedure, shortened: as §4
[8] = molecular target: Histone acetyltransferase KAT2A (Homo sapiens) (UniProt Q92830); assay: Binding affinity to human partial length GCN5L2 (E726 to K837 residues) expressed in Escherichia coli BL21 cells assessed as residual binding level at 1 uM measured after 1 hr by quantitative PCR based BROMOscan assay relative to control; procedure, shortened: as §4
[9] = molecular target: Histone acetyltransferase KAT2B (Homo sapiens) (UniProt Q92831); assay: Binding affinity to human partial length PCAF (G715 to D831 residues) expressed in mammalian expression system assessed as residual binding level at 1 uM measured after 1 hr by quantitative PCR based BROMOscan assay relative to control; procedure, shortened: as §1
[10] = molecular target: Bromodomain-containing protein 9 (Homo sapiens) (UniProt Q9H8M2); assay: Binding affinity to human partial length BRD9 (R130 to V259 residues) expressed in Escherichia coli BL21 cells assessed as residual binding level at 1 uM measured after 1 hr by quantitative PCR based BROMOscan assay relative to control; procedure, shortened: as §4
Bromodomain-containing protein 9 (Homo sapiens), sequence (Q9H8M2 whole entry, the tested form may be a part): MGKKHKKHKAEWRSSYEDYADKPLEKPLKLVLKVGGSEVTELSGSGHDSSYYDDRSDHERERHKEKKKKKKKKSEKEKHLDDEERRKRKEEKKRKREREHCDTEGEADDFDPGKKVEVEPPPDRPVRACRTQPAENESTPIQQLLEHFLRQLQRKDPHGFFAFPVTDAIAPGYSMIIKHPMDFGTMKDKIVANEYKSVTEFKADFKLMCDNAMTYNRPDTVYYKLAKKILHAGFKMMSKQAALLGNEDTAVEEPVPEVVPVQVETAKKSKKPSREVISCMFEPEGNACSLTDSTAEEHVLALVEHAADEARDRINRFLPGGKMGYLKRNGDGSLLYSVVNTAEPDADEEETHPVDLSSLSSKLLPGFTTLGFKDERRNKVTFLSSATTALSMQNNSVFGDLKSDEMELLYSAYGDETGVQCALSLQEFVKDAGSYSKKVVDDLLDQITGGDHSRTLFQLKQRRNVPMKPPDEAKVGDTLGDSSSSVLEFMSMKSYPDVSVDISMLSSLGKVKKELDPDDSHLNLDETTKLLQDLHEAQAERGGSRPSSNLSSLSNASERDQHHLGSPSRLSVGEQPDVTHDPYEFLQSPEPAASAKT

[11] = molecular target: Histone acetyltransferase p300 (Homo sapiens) (UniProt Q09472); assay: Inhibition of EP300 (unknown origin) at 1 uM
Histone acetyltransferase p300 (Homo sapiens), sequence (Q09472 whole entry): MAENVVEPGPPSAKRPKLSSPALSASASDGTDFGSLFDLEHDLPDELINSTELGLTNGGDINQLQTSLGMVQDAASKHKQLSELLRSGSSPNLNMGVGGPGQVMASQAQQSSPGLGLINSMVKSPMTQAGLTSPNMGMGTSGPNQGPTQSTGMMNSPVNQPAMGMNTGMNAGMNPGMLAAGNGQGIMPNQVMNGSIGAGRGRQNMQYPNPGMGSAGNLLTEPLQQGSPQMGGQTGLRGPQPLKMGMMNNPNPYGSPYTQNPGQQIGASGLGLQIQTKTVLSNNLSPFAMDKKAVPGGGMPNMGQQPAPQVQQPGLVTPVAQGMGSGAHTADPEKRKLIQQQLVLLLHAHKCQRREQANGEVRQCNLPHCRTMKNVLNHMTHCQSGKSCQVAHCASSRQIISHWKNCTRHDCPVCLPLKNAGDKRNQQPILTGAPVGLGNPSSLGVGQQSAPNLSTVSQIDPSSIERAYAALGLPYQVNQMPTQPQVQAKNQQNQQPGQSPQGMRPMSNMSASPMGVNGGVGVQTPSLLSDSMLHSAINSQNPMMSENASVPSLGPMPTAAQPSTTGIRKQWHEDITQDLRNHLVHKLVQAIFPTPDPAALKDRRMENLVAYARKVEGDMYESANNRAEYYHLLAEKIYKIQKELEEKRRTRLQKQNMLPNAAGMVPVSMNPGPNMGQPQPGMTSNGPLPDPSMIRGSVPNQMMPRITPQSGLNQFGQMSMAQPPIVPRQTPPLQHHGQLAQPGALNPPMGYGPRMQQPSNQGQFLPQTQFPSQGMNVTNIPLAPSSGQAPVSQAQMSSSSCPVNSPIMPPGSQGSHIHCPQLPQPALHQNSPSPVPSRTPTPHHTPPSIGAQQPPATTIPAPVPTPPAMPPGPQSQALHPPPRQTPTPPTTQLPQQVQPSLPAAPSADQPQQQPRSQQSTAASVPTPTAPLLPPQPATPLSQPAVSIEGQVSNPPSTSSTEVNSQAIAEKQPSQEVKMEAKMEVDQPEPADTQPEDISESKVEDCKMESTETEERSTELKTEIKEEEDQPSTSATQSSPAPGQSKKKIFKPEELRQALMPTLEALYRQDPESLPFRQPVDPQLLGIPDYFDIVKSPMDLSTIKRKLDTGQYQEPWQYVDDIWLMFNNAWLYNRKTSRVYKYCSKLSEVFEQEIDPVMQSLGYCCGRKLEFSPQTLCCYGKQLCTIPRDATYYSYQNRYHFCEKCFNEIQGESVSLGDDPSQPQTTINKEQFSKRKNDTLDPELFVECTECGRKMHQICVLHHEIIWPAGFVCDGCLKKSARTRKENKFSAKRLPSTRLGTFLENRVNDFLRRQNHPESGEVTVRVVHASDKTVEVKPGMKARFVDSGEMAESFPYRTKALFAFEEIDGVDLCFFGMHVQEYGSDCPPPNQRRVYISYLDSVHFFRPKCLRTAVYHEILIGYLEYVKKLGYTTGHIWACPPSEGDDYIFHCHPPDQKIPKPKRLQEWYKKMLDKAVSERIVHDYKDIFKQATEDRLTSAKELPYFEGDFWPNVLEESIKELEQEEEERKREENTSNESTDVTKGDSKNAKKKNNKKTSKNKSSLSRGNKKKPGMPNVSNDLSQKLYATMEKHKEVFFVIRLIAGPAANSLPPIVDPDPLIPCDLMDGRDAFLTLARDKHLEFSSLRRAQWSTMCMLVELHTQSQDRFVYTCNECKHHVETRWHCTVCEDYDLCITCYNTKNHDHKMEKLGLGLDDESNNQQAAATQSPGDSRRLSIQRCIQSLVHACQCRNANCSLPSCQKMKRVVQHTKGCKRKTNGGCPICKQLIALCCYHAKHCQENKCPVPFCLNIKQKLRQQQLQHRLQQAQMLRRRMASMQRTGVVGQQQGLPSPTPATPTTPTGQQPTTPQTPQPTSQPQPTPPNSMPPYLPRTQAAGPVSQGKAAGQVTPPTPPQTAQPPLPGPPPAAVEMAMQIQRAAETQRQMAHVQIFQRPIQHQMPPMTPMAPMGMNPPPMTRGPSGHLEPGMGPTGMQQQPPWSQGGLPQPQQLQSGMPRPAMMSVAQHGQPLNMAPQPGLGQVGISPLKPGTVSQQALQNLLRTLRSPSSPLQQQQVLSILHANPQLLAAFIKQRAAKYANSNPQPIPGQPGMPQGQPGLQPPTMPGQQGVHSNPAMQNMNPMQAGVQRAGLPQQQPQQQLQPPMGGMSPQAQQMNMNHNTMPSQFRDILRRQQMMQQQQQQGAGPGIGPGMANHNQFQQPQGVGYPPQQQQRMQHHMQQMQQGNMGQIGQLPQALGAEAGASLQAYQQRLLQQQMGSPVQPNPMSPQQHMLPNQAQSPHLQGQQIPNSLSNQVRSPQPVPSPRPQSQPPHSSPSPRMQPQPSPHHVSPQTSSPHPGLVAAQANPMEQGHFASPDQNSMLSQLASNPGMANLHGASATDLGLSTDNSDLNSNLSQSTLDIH
Procedure, shortened: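 Bromodomain binding panel (32 bromodomains) screened at 1 μM; primary binding read-out reported as percent of control, lower values meaning stronger binding.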

MDA-MB-468 = assay: Antiproliferative activity against human MDA-MB-468 cells after 72 hrs by CCK8 or SRB assay; type: functional, cell-based
MDA-MB-436 = assay: Antiproliferative activity against human MDA-MB-436 cells after 72 hrs by CCK8 or SRB assay; type: functional, cell-based
SW-620 = assay: Antiproliferative activity against human SW620 cells after 72 hrs by CCK8 or SRB assay; type: functional, cell-based
A549 = assay: Antiproliferative activity against human A549 cells after 72 hrs by CCK8 or SRB assay; type: functional, cell-based
MV4-11 = assay: Induction of apoptosis in human MV4-11 cells assessed as reduction in PUMA level after 24 hrs by Western blot analysis; type: functional, cell-based
Procedure, shortened: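 MV4-11 cells exposed to compound at the indicated doses for 24 h; lysates probed by Western blotting for the target protein, with GAPDH as loading control.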

[12] = Half life in dog liver microsomes; type: ADME, Canis lupus familiaris, Microsome
[13] = molecular target: Voltage-gated inwardly rectifying potassium channel KCNH2 (Homo sapiens, UniProt Q12809); assay: Inhibition of human ERG at 40 uM by automatic patch clamp method
Voltage-gated inwardly rectifying potassium channel KCNH2, sequence (Q12809 whole entry): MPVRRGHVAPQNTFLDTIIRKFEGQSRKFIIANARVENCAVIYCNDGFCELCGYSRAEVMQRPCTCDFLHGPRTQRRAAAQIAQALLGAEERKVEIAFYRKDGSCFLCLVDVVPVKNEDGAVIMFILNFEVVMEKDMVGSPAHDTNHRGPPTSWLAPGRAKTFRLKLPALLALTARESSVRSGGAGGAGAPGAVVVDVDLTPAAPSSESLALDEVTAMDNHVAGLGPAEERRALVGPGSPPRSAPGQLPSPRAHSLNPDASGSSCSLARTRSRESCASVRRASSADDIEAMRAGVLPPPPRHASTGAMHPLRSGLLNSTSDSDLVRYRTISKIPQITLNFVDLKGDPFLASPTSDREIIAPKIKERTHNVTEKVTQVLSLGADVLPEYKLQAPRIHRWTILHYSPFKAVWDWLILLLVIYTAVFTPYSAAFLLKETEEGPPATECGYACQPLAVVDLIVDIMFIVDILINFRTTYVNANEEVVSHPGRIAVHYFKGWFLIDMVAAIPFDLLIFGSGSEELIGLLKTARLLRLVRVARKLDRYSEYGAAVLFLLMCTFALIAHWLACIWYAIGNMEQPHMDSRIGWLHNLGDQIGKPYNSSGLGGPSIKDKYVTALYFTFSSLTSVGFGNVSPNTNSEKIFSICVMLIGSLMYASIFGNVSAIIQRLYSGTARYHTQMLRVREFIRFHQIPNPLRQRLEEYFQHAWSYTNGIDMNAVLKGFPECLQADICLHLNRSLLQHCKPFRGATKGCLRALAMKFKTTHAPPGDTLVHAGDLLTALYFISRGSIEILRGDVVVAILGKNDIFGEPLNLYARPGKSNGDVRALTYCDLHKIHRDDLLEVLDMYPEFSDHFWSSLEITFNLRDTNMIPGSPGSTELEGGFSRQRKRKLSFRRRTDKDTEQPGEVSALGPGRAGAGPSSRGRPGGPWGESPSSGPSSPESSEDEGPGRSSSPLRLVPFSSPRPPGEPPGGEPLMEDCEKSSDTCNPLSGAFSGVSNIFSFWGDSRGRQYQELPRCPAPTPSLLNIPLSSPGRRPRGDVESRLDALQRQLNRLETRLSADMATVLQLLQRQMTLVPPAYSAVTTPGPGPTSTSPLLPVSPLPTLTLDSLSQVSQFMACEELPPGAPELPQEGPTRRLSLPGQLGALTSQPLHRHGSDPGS

[14] = Ratio of drug level in brain to plasma in ICR mouse at 50 mg/kg, po administered via gavage measured after 0.25 to 24 hrs by UPLC/MS analysis; type: ADME, organism-based
Procedure, shortened: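 Male ICR mice dosed orally at 50 mg/kg in 1% DMSO/0.5% HPMC; drug measured in plasma and brain.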

[15] = Tmax in rat plasma at 50 mg/kg, po; type: ADME, organism-based
Procedure, shortened: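 Rats dosed orally at 50 mg/kg in 1% DMSO/0.5% HPMC; drug measured in plasma and brain.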

[16] = Cmax in rat plasma at 50 mg/kg, po; type: ADME, organism-based; design: dose 50 mg/kg, route oral
[17] = AUC (0 to t) in ICR mouse plasma at 100 mg/kg, po administered via gavage measured after 0.25 to 24 hrs by UPLC/MS analysis; type: ADME, organism-based; design: time upper 24 hr, dose 100 mg/kg, time lower 0.25 hr, route oral; procedure, shortened: as §3
[18] = AUC (0 to t) in rat plasma at 3 mg/kg, iv; type: ADME, organism-based
Procedure, shortened: (§5)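 Compound was given orally or intravenously in 1% DMSO/0.5% HPMC vehicle. Concentrations in plasma, or in brain where stated, gave Tmax, Cmax, T1/2, AUC0-t and AUC0-inf.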

[19] = AUC (0 to infinity) in ICR mouse plasma at 50 mg/kg, po administered via gavage measured after 0.25 to 24 hrs by UPLC/MS analysis; type: ADME, organism-based; design: dose 50 mg/kg, route oral, time infinity; procedure, shortened: as §3
[20] = AUC (0 to infinity) in dog plasma at 1 mg/kg, iv; type: ADME, organism-based, Canis lupus familiaris; design: dose 1 mg/kg, time infinity, route intravenous; procedure, shortened: as §5
[21] = Half life in ICR mouse plasma at 50 mg/kg, po administered via gavage measured after 0.25 to 24 hrs by UPLC/MS analysis; type: ADME, organism-based; procedure, shortened: as §2
[22] = Half life in ICR mouse brain at 50 mg/kg, po administered via gavage measured after 0.25 to 24 hrs by UPLC/MS analysis; type: ADME, organism-based; procedure, shortened: as §2

Q: For `Cc1ccc(-n2nc(C(=O)N3C[C@@H](C)N[C@@H](C)C3)nc2-c2ccc3c(c2)N(C2CCCC2)[C@H](C)C(=O)N3C)cc1`, which Activity [1] is on record?
A: Its Activity is 70 to 100%.

Q: What about the TDI (Cytochrome P450 2C9) of the same compound?
A: The TDI was “Not Active”.

Q: And the Cmax [2]?
A: Its Cmax is 1900 ng/mL.

Q: What about the AUC(0-t) [3] of the same compound?
A: The AUC(0-t) was 7380 ng·h/mL.

Q: And the AUC(0-inf) [4]?
A: The AUC(0-inf) was 7390 ng·h/mL.

Q: And the half-life [5]?
A: Its half-life is 2.1 h.

Q: What about the Activity [6] of the same compound?
A: The Activity was under 5%.

Q: And the Activity [7]?
A: The Activity was 70 to 100%.

Q: What about the Activity [8] of the same compound?
A: The Activity was 70 to 100%.

Q: What about the Activity [9] of the same compound?
A: The Activity was 70 to 100%.

Q: And the Activity [10]?
A: The Activity was 70 to 100%.

Q: What about the inhibition [11] of the same compound?
A: Its inhibition is “inactive”.

Q: And the Activity (MDA-MB-468)?
A: The Activity was “Active”.

Q: And the Activity (MDA-MB-436)?
A: The Activity was “Active”.

Q: What about the Activity (SW-620) of the same compound?
A: Its Activity is “Active”.

Q: What about the Activity (A549) of the same compound?
A: The Activity was “Active”.

Q: And the Activity (MV4-11)?
A: The Activity was “Dose-dependent effect”.

Q: And the half-life [12]?
A: Its half-life is 0.3 h.

Q: What about the “inhibition (INH)” value [13] of the same compound?
A: Its value is “Not Active”.

Q: And the BPR [14]?
A: Its BPR is 13.9%.

Q: What about the Tmax [15] of the same compound?
A: The Tmax was 0.4 h.

Q: What about the Cmax [16] of the same compound?
A: Its Cmax is 1250 ng/mL.

Q: And the AUC(0-t) [17]?
A: The AUC(0-t) was 80600 ng·h/mL.

Q: And the AUC(0-t) [18]?
A: The AUC(0-t) was 2010 ng·h/mL.

Q: And the AUC(0-inf) [19]?
A: Its AUC(0-inf) is 16800 ng·h/mL.

Q: What about the AUC(0-inf) [20] of the same compound?
A: Its AUC(0-inf) is 856 ng·h/mL.

Q: What about the half-life [21] of the same compound?
A: The half-life was 2.8 h.

Q: And the half-life [22]?
A: Its half-life is 3 h.
